Results reported in ChEMBL document CHEMBL1137010, “Improved peptide prodrugs of 5-ALA for PDT: rationalization of cellular accumulation and protoporphyrin IX production by direct determination of cellular prodrug uptake and prodrug metabolization” (J Med Chem, 2009).
Values belong to the compound of their own block, whether it stands above or below them. Activity calls are given as the source filed them. No cut-off for these calls is given here.

Tests used:
[1] = Chromatographic hydrophobicity index in acetonitrile solution under isocratic conditions at pH 6.8; format: physicochemical
Outline: (§1)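 RP-HPLC on a C18 column at 35 °C, 0.7 mL/min. Mobile phase was CH3CN or CH3OH with 50 mM aq ammonium formate (pH 6.8). […], with t0 from uracil and tR measured in duplicate. Six isocratic compositions were chosen so that −1.5 < log k < 0.6, and the index was derived from the linear log k versus organic-fraction relation.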

[2] = Chromatographic hydrophobicity index in methanol solution under isocratic conditions at pH 6.8; format: physicochemical; outline: as §1
PAM212 [3] = experiment: Drug uptake in mouse PAM212 cells assessed as enhanced PpIX fluorescence at 0.1 mM after 4 hrs; format: ADME, cell-based; conditions: pam212, 4 h, 100 µM
Outline: (§2)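 PAM212 cells were seeded 5 × 10^4/well, grown 48 h, PBS-washed and incubated with drug at 0.01 or 0.1 mM in serum-free medium for 4 or 6 h. Untreated wells gave background and ALA wells served as reference. Well fluorescence: excitation 410 nm, emission 635 nm, scans 600–750 nm. Mean intensity (arbitrary units) after control subtraction, calibrated against rhodamine B.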

PAM212 [4] = experiment: Drug uptake in mouse PAM212 cells assessed as enhanced PpIX fluorescence at 0.01 mM after 4 hrs; format: ADME, cell-based; conditions: pam212, 4 h, 10 µM; outline: as §2
PAM212 [5] = experiment: Drug uptake in mouse PAM212 cells assessed as intracellular 5-aminolaevulinic acid level per mg of protein at 0.1 mM after 4 hrs; format: ADME, cell-based; conditions: pam212, 4 h, 100 µM
PAM212 [6] = experiment: Drug uptake in mouse PAM212 cells assessed as PpIX production per mg of protein at 0.1 mM after 4 hrs; format: ADME, cell-based; conditions: pam212, 4 h, 100 µM
Outline: (§3)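 Cells (PAM212; A549 in F12K; Caco-2 in EMEM, 37 °C, 5% CO2) were seeded in 100 mm dishes and grown 48 h at 37 °C. After PBS washing they were incubated 4 h at 37 °C with 0.1 or 1 mM drug, washed, lysed 15 min and scraped, then centrifuged at 1800 g for 10 min. Supernatant PpIX was read by fluorescence (410/635 nm) against a PpIX standard curve and normalized to protein by BCA.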

PAM212 [7] = experiment: Drug uptake in mouse PAM212 cells assessed as intracellular 5-aminolaevulinic acid level per mg of protein at 1 mM after 4 hrs; format: ADME, cell-based; conditions: pam212, 4 h, 1000 µM
PAM212 [8] = experiment: Drug uptake in mouse PAM212 cells assessed as PpIX production per mg of protein at 1 mM after 4 hrs; format: ADME, cell-based; conditions: pam212, 4 h, 1000 µM; outline: as §3
PAM212 [9] = experiment: Drug uptake in mouse PAM212 cells assessed as enhanced PpIX fluorescence at 0.1 mM after 6 hrs; format: ADME, cell-based; conditions: pam212, 6 h, 100 µM; outline: as §2
PAM212 [10] = experiment: Phototoxicity against mouse PAM212 cells assessed as cell viability at 0.1 mM after 4 hrs irradiated with 2.5 J/cm2 blue light by MTT assay relative to control; format: functional; conditions: PAM212, light or radiation study, read-out: Activity
Outline: (§4)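 PAM212 cells were seeded about 5 × 10^4/well, grown 48 h, PBS-washed and incubated 4 h with drug at 0.01, 0.1 or 1 mM. Blue light (peak 420 nm) was delivered at 2.5 J/cm², although the methods section states 1.25 J/cm². Medium was then replaced and cells kept 24 h. MTT 1 mg/mL for 3 h, DMSO, A570; survival as % of non-irradiated drug-treated controls.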

PAM212 [11] = experiment: Cytotoxicity against mouse PAM212 cells after 24 hrs in absence of 2.5 J/cm2 blue light by MTT assay; format: functional, cell-based
Outline: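 Dark toxicity. PAM212 keratinocytes (RPMI-1640, 10% FCS) were seeded about 5 × 10^4 cells/well and grown 48 h, PBS-washed, then given drug for 4 h without irradiation. Medium was replaced and cells were kept a further 24 h. MTT 1 mg/mL for 3 h, formazan dissolved in DMSO, absorbance at 570 nm.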

A549 [12] = experiment: Drug uptake in human A549 cells assessed as intracellular 5-aminolaevulinic acid level per mg of protein at 0.1 mM after 4 hrs; format: ADME, cell-based; conditions: a549, 4 h, 100 µM
A549 [13] = experiment: Drug uptake in human A549 cells assessed as PpIX production per mg of protein at 0.1 mM after 4 hrs; format: ADME, cell-based; conditions: a549, 4 h, 100 µM; outline: as §3
Caco-2 [14] = experiment: Drug uptake in human Caco-2 cells assessed as intracellular 5-aminolaevulinic acid level per mg of protein at 1 mM after 4 hrs; format: ADME, cell-based; conditions: caco-2, 4 h, 1000 µM
Caco-2 [15] = experiment: Drug uptake in human Caco-2 cells assessed as PpIX production per mg of protein at 1 mM after 4 hrs; format: ADME, cell-based; conditions: caco-2, 4 h, 1000 µM; outline: as §3
PAM212 [16] = experiment: Phototoxicity against mouse PAM212 cells assessed as cell viability at 0.01 mM after 4 hrs irradiated with 2.5 J/cm2 blue light by MTT assay relative to control; format: functional, cell-based; outline: as §4
PAM212 [17] = experiment: Drug uptake in mouse PAM212 cells assessed as enhanced PpIX fluorescence at 0.01 mM after 6 hrs; format: ADME, cell-based; conditions: pam212, 6 h, 10 µM; outline: as §2

Structure (SMILES): COC(=O)CCC(=O)CNC(=O)[C@@H]1CCCN1C(C)=O
CHI [1]: 18.69
CHI [2]: 27.47

Structure (SMILES): CC[C@H](C)[C@H](NC(C)=O)C(=O)NCC(=O)CCC(=O)OC
CHI [1]: 37.14
CHI [2]: 46.91
Drug uptake (PAM212 [5]): 1.64 µg/mg
Drug uptake (PAM212 [6]): 40.2 ng/mg
Drug uptake (PAM212 [7]): 7.1 µg/mg
Drug uptake (PAM212 [8]): 22.3 ng/mg

Structure (SMILES): COC(=O)CCC(=O)CNC(=O)[C@@H](Cc1ccccc1)NC(C)=O
CHI [1]: 37.71
CHI [2]: 52.62
Drug uptake (PAM212 [5]): 1.07 µg/mg
Drug uptake (PAM212 [6]): 4.57 ng/mg
Drug uptake (PAM212 [7]): 4.35 µg/mg
Drug uptake (PAM212 [8]): -2.99 ng/mg

Structure (SMILES): COC(=O)CCC(=O)CNC(=O)[C@H]1CCCN1C(C)=O
CHI [1]: 18.7
CHI [2]: 27.34

Structure (SMILES): CC(=O)N[C@@H](Cc1ccccc1)C(=O)NCC(=O)CCC(=O)O[C@@H]1C[C@H](C)CCC1C(C)C (some centres not stated)
CHI [1]: 53.22
CHI [2]: 110.53
Drug uptake (PAM212 [3]): Active
Drug uptake (PAM212 [4]): Active

Structure (SMILES): COC(=O)CCC(=O)CNC(=O)[C@H](NC(C)=O)C(C)C
CHI [1]: 24.74
CHI [2]: 40.76

Structure (SMILES): COC(=O)CCC(=O)CNC(=O)CNC(C)=O
CHI [1]: 10.31
CHI [2]: 18.77

Structure (SMILES): COC(=O)CCC(=O)CNC(=O)[C@H](CO)NC(C)=O
CHI [1]: 14.61
CHI [2]: 36.43
Drug uptake (PAM212 [5]): 0.5 µg/mg
Drug uptake (PAM212 [6]): 33.9 ng/mg
Drug uptake (PAM212 [7]): 2.17 µg/mg
Drug uptake (PAM212 [8]): 222 ng/mg

Structure (SMILES): COCCOC(=O)CCC(=O)CNC(=O)[C@H](Cc1ccccc1)NC(C)=O
CHI [1]: 38.26
CHI [2]: 79.03
Drug uptake (PAM212 [3]): Active
Drug uptake (PAM212 [4]): Active

Structure (SMILES): COC(=O)CCC(=O)CNC(=O)[C@H](CCCCN)NC(C)=O
CHI [1]: 8.48
CHI [2]: 13.61
Drug uptake (PAM212 [5]): 0.68 µg/mg
Drug uptake (PAM212 [6]): 13.2 ng/mg
Drug uptake (PAM212 [7]): 3.06 µg/mg
Drug uptake (PAM212 [8]): 20.2 ng/mg

Structure (SMILES): COCCOCCOC(=O)CCC(=O)CNC(=O)[C@H](Cc1ccccc1)NC(C)=O
CHI [1]: 38.88
CHI [2]: 58.35
Drug uptake (PAM212 [3]): Active
Drug uptake (PAM212 [4]): Active

Structure (SMILES): COC(=O)CCC(=O)CNC(=O)[C@H](Cc1ccc(O)cc1)NC(C)=O
CHI [1]: 34.14
CHI [2]: 40.73

Structure (SMILES): COC(=O)CCC(=O)CNC(=O)[C@@H](NC(C)=O)C(C)C
CHI [1]: 25.64
CHI [2]: 41.6
Drug uptake (PAM212 [3]): Active

Structure (SMILES): NCC(=O)CCC(=O)O [AMINOLEVULINIC ACID]
Drug uptake (PAM212 [5]): 0.81 µg/mg
Drug uptake (PAM212 [6]): 108 ng/mg
Drug uptake (PAM212 [7]): 3.41 µg/mg
Drug uptake (PAM212 [8]): 310 ng/mg
Drug uptake (A549 [12]): 0.08 µg/mg
Drug uptake (A549 [13]): 39.9 ng/mg
Drug uptake (Caco-2 [14]): 2.66 µg/mg
Drug uptake (Caco-2 [15]): 603 ng/mg
viability at 100 µM (PAM212 [10]): 11%
Activity (PAM212 [16]): inactive

Structure (SMILES): CCCCCCOC(=O)CCC(=O)CNC(=O)[C@H](Cc1ccccc1)NC(C)=O
CHI [1]: 56.64
CHI [2]: 97.31
Drug uptake (PAM212 [3]): Active
Drug uptake (PAM212 [4]): Active
Drug uptake (PAM212 [5]): 4.14 µg/mg
Drug uptake (PAM212 [6]): 284 ng/mg
Drug uptake (PAM212 [7]): 18.9 µg/mg
Drug uptake (PAM212 [8]): 247 ng/mg
Drug uptake (A549 [12]): 1.63 µg/mg
Drug uptake (A549 [13]): 10.1 ng/mg
Drug uptake (Caco-2 [14]): 14.8 µg/mg
Drug uptake (Caco-2 [15]): 480 ng/mg
viability at 100 µM (PAM212 [10]): 3%
Activity (PAM212 [16]): Active

Structure (SMILES): COC(=O)CCC(=O)CNC(=O)[C@@H](CC(C)C)NC(C)=O
CHI [1]: 33.89
CHI [2]: 50.76

Second part, led by results:

CHI [1]: 44.01
CHI [2]: 57.58
Drug uptake (PAM212 [3]): Active
Drug uptake (PAM212 [4]): Active
Structure (SMILES): CCOC(=O)CCC(=O)CNC(=O)[C@H](Cc1ccccc1)NC(C)=O

CHI [1]: 17.3
CHI [2]: 17.3
Structure (SMILES): COC(=O)CCC(=O)CNC(=O)[C@@H](C)NC(C)=O

CHI [1]: 15.59
CHI [2]: 28.89
Structure (SMILES): COC(=O)CCC(=O)CNC(=O)[C@H](Cc1cnc[nH]1)NC(C)=O

CHI [1]: 23.14
CHI [2]: 35.01
Drug uptake (PAM212 [3]): Active
Drug uptake (PAM212 [9]): Active
Drug uptake (PAM212 [5]): 1.2 µg/mg
Drug uptake (PAM212 [6]): 165 ng/mg
Drug uptake (PAM212 [7]): 5.04 µg/mg
Drug uptake (PAM212 [8]): 276 ng/mg
Structure (SMILES): COC(=O)CCC(=O)CNC(=O)[C@H](CCC(=O)O)NC(C)=O
viability at 100 µM (PAM212 [10]): 3%
Activity (PAM212 [11]): inactive

CHI [1]: 37.32
CHI [2]: 22.08
Structure (SMILES): COC(=O)CCC(=O)CNC(=O)[C@@H](Cc1c[nH]c2ccccc12)NC(C)=O

CHI [1]: 19.62
CHI [2]: 24.27
Drug uptake (PAM212 [5]): 0.41 µg/mg
Drug uptake (PAM212 [6]): 19.1 ng/mg
Drug uptake (PAM212 [7]): 1.94 µg/mg
Drug uptake (PAM212 [8]): 20.2 ng/mg
Structure (SMILES): COC(=O)CCC(=O)CNC(=O)[C@H](CC(=O)O)NC(C)=O

CHI [1]: 14.18
CHI [2]: 17.08
Drug uptake (PAM212 [3]): Active
Drug uptake (PAM212 [4]): Active
Drug uptake (PAM212 [17]): Active
Drug uptake (PAM212 [5]): 0.88 µg/mg
Drug uptake (PAM212 [6]): 10.9 ng/mg
Drug uptake (PAM212 [7]): 3.93 µg/mg
Drug uptake (PAM212 [8]): 12.9 ng/mg
Structure (SMILES): COC(=O)CCC(=O)CNC(=O)[C@H](C)NC(C)=O
viability at 100 µM (PAM212 [10]): 3%
Activity (PAM212 [11]): inactive

CHI [1]: 37.35
CHI [2]: 22.08
Drug uptake (PAM212 [5]): 2.41 µg/mg
Drug uptake (PAM212 [6]): 26.6 ng/mg
Drug uptake (PAM212 [7]): 10.3 µg/mg
Drug uptake (PAM212 [8]): 38.9 ng/mg
Drug uptake (A549 [12]): 0.23 µg/mg
Drug uptake (A549 [13]): -0.02 ng/mg
Drug uptake (Caco-2 [14]): 8.35 µg/mg
Drug uptake (Caco-2 [15]): -5.9 ng/mg
Structure (SMILES): COC(=O)CCC(=O)CNC(=O)[C@H](Cc1c[nH]c2ccccc12)NC(C)=O
